Our source for the GI50 and Activity values is ChEMBL document CHEMBL1152657, “1-(2-((Z)-6-(2-(Trifluoromethyl)phenyl)hexa-3-en-1,5-diynyl)phenyl)piperidin-2-one as a new potent apoptosis agent” (2009).

Activity calls are given as the source filed them. The rule behind the calls is not given here.

The GI50 is the concentration at which growth is held to half of that of the control.

One experiment relates to K562. The experiment is described as follows: Growth inhibition of human K562 cells. The class given is functional. A digest of the protocol: (§1)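 Tested in the NCI in vitro antitumor screening protocol on human tumor lines. The value is the concentration giving 50% reduction in cell growth.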
In turn, `CCC(=O)Nc1ccccc1C#C/C=C\C#Cc1ccccc1C(F)(F)F` registered a GI50 of 6.36 µM.

`CSc1ccccc1C#C/C=C\C#Cc1ccccc1N1CCCC1=O` showed a GI50 of 0.44 µM.

The next experiment deals with CCRF-CEM. The experiment is described as follows: Growth inhibition of human CCRF-CEM cells. The class given is functional. A digest of the protocol: as §1
`CCC(=O)Nc1ccccc1C#C/C=C\C#Cc1ccccc1C(F)(F)F`: halving of growth (GI50) required 2.75 µM.

`CSc1ccccc1C#C/C=C\C#Cc1ccccc1N1CCCC1=O`: the GI50 was 0.21 µM.

Another experiment concerns HOP-62. In words: Growth inhibition of human HOP62 cells. It is filed as functional. The gist of the method: as §1
In turn, `CCC(=O)Nc1ccccc1C#C/C=C\C#Cc1ccccc1C(F)(F)F` gave a GI50 of 10 µM.

`CSc1ccccc1C#C/C=C\C#Cc1ccccc1N1CCCC1=O` had a GI50 of 5.02 µM.

The test system of the next experiment is HCT-15. In words: Growth inhibition of human HCT15 cells. The class given is functional. The gist of the method:
as §1
`CCC(=O)Nc1ccccc1C#C/C=C\C#Cc1ccccc1C(F)(F)F` showed a GI50 of 4.27 µM.

`CSc1ccccc1C#C/C=C\C#Cc1ccccc1N1CCCC1=O` gave a GI50 of 1.53 µM.

For a further experiment, the system named is HCC 2998. The experiment is described as follows: Growth inhibition of human HCC2998 cells. It is filed as functional. A digest of the protocol:
as §1
For the compound `CCC(=O)Nc1ccccc1C#C/C=C\C#Cc1ccccc1C(F)(F)F`, halving of growth (GI50) required 5.08 µM.

In the case of `CSc1ccccc1C#C/C=C\C#Cc1ccccc1N1CCCC1=O`, halving of growth (GI50) required 1.32 µM.

The next experiment concerns SNB-75. In words: Growth inhibition of human SNB75 cells. The class given is functional. The gist of the method:
as §1
Consider `CCC(=O)Nc1ccccc1C#C/C=C\C#Cc1ccccc1C(F)(F)F`, for which the 50% growth inhibitory concentration (GI50) is 4.76 µM.

Compound `CSc1ccccc1C#C/C=C\C#Cc1ccccc1N1CCCC1=O` yielded a GI50 of 2.34 µM.

The subject of a further experiment is M14. The experiment is described as follows: Growth inhibition of human M14 cells. It is filed as functional. A digest of the protocol:
as §1
`CCC(=O)Nc1ccccc1C#C/C=C\C#Cc1ccccc1C(F)(F)F` registered a GI50 of 12 µM.

`CSc1ccccc1C#C/C=C\C#Cc1ccccc1N1CCCC1=O` showed a GI50 of 3 µM.

The subject of a further experiment is UACC-62. The experiment is described as follows: Growth inhibition of human UACC62 cells. The class given is functional. A digest of the protocol: as §1
As to `CCC(=O)Nc1ccccc1C#C/C=C\C#Cc1ccccc1C(F)(F)F`, growth was halved (GI50) at 4.04 µM.

`CSc1ccccc1C#C/C=C\C#Cc1ccccc1N1CCCC1=O` yielded a GI50 of 1.44 µM.

A further experiment has as its system OVCAR-3. The experiment is described as follows: Growth inhibition of human OVCAR-3 cells. The class given is functional. The gist of the method: as §1
With `CCC(=O)Nc1ccccc1C#C/C=C\C#Cc1ccccc1C(F)(F)F`, it took 8.87 µM to inhibit growth by half (GI50).

As for `CSc1ccccc1C#C/C=C\C#Cc1ccccc1N1CCCC1=O`, growth was halved (GI50) at 1.03 µM.

The next experiment deals with ACHN. In words: Growth inhibition of human ACHN cells. It is filed as functional. A digest of the protocol: as §1
As to `CCC(=O)Nc1ccccc1C#C/C=C\C#Cc1ccccc1C(F)(F)F`, the GI50 came to 30.1 µM.

The compound `CSc1ccccc1C#C/C=C\C#Cc1ccccc1N1CCCC1=O` yielded a GI50 of 10.5 µM.

A further experiment deals with DU-145. The experiment is described as follows: Growth inhibition of human DU145 cells. It is filed as functional. The gist of the method:
as §1
With `CCC(=O)Nc1ccccc1C#C/C=C\C#Cc1ccccc1C(F)(F)F`, it took 40.5 µM to inhibit growth by half (GI50).

Consider `CSc1ccccc1C#C/C=C\C#Cc1ccccc1N1CCCC1=O`, for which the GI50 amounted to 10.1 µM.

In a further experiment the test system is MDA-MB-231. The experiment is described as follows: Growth inhibition of human MDA-MB-231 cells. The class given is functional. The gist of the method:
as §1
As to `CCC(=O)Nc1ccccc1C#C/C=C\C#Cc1ccccc1C(F)(F)F`, the GI50 worked out at 7.92 µM.

`CSc1ccccc1C#C/C=C\C#Cc1ccccc1N1CCCC1=O` showed a GI50 of 1.19 µM.

For a further experiment, the system named is MDA-MB-435. The experiment is described as follows: Growth inhibition of human MDA-MB-435 cells. The class given is functional. A digest of the protocol: as §1
The compound `CCC(=O)Nc1ccccc1C#C/C=C\C#Cc1ccccc1C(F)(F)F` came in with a GI50 of 1.92 µM.

Compound `CSc1ccccc1C#C/C=C\C#Cc1ccccc1N1CCCC1=O` registered a GI50 of 0.9 µM.

For the next experiment, the system named is K562. In words: Cell cycle arrest in human K562 cells assessed as accumulation at G0/G1 phase at 10 uM after 24 hrs by flow cytometry. It is filed as functional. A digest of the protocol: (§2)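 K-562 cells (RPMI 1640, 10% fetal calf serum, 37 °C, 5% CO2) were exposed for 24 h, then fixed in ice-cold 70% ethanol for 30 min. They were treated with RNase A (1 mg/ml, 37 °C, 30 min) and stained with propidium iodide and Triton X-100 solution for 30 min in the dark. DNA content was read on 10,000 events by flow cytometry, and the sub-G1 region was gated as apoptotic.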
On the technique in general: Flow cytometry measures light scatter and fluorescence of single cells or particles in a stream.
In the case of `CCC(=O)Nc1ccccc1C#C/C=C\C#Cc1ccccc1C(F)(F)F`, the Activity worked out at 14.6%.

Take `CSc1ccccc1C#C/C=C\C#Cc1ccccc1N1CCCC1=O`: the Activity turned out to be 49.3%.

In another experiment the test system is K562. The experiment is described as follows: Cell cycle arrest in human K562 cells assessed as accumulation at S phase at 10 uM after 24 hrs by flow cytometry. It is filed as functional. The gist of the method:
as §2
Turning to `CCC(=O)Nc1ccccc1C#C/C=C\C#Cc1ccccc1C(F)(F)F`, the Activity is listed as 51.9%.

`CSc1ccccc1C#C/C=C\C#Cc1ccccc1N1CCCC1=O`: the Activity is reported as 0%.

A further experiment has as its system K562. In words: Cell cycle arrest in human K562 cells assessed as accumulation at G2/M phase at 10 uM after 24 hrs by flow cytometry. It is filed as functional. The gist of the method: as §2
As for `CCC(=O)Nc1ccccc1C#C/C=C\C#Cc1ccccc1C(F)(F)F`, the Activity is on record as 33.5%.

Take `CSc1ccccc1C#C/C=C\C#Cc1ccccc1N1CCCC1=O`: the Activity was found to be 51.7%.

The test system of another experiment is K562. In words: Cell cycle arrest in human K562 cells assessed as accumulation at SubG1 phase at 10 uM after 24 hrs by flow cytometry. It is filed as functional. A digest of the protocol:
as §2
`CCC(=O)Nc1ccccc1C#C/C=C\C#Cc1ccccc1C(F)(F)F`: the Activity came to 15.3%.

Take `CSc1ccccc1C#C/C=C\C#Cc1ccccc1N1CCCC1=O`: the Activity turned out to be 15.39%.

A further experiment relates to K562. The experiment is described as follows: Cell cycle arrest in human K562 cells assessed as accumulation at G0/G1 phase at 50 uM after 24 hrs by flow cytometry. The class given is functional. The gist of the method: as §2
In the case of `CCC(=O)Nc1ccccc1C#C/C=C\C#Cc1ccccc1C(F)(F)F`, the Activity is on record as 1.2%.

For `CSc1ccccc1C#C/C=C\C#Cc1ccccc1N1CCCC1=O`, the Activity amounted to 7.7%.

For a further experiment, the system named is K562. In words: Cell cycle arrest in human K562 cells assessed as accumulation at S phase at 50 uM after 24 hrs by flow cytometry. It is filed as functional. A digest of the protocol: as §2
In the case of `CCC(=O)Nc1ccccc1C#C/C=C\C#Cc1ccccc1C(F)(F)F`, the Activity was found to be 16.1%.

In the case of `Nc1ccccc1C#C/C=C\C#Cc1ccccc1C(F)(F)F`, the Activity is recorded as 19.3%.

Consider `CSc1ccccc1C#C/C=C\C#Cc1ccccc1N1CCCC1=O`, for which the Activity was determined as 22.9%.

Another experiment deals with K562. The experiment is described as follows: Cell cycle arrest in human K562 cells assessed as accumulation at G2/M phase at 50 uM after 24 hrs by flow cytometry. It is filed as functional. The gist of the method: as §2
On to `CCC(=O)Nc1ccccc1C#C/C=C\C#Cc1ccccc1C(F)(F)F`, for which the Activity is recorded as 82.7%.

On to `Nc1ccccc1C#C/C=C\C#Cc1ccccc1C(F)(F)F`, for which the Activity is 73.9%.

Consider `CSc1ccccc1C#C/C=C\C#Cc1ccccc1N1CCCC1=O`, for which the Activity stood at 69.4%.

The subject of another experiment is K562. In words: Cell cycle arrest in human K562 cells assessed as accumulation at SubG1 phase at 50 uM after 24 hrs by flow cytometry. It is filed as functional. The gist of the method:
as §2
In the case of `CCC(=O)Nc1ccccc1C#C/C=C\C#Cc1ccccc1C(F)(F)F`, the Activity was found to be 26.11%.

Take `CSc1ccccc1C#C/C=C\C#Cc1ccccc1N1CCCC1=O`: the Activity came to 17.79%.

A further experiment relates to K562. In words: Cell cycle arrest in human K562 cells assessed as accumulation at G1 phase at 50 uM after 24 hrs by flow cytometry. It is filed as functional. The gist of the method:
as §2
Consider `Nc1ccccc1C#C/C=C\C#Cc1ccccc1C(F)(F)F`, for which the Activity came to 6.7%.

A further experiment relates to K562. In words: Cell cycle arrest in human K562 cells assessed as apoptotic cells at 50 uM after 24 hrs by flow cytometry. It is filed as functional. The gist of the method: as §2
As to `Nc1ccccc1C#C/C=C\C#Cc1ccccc1C(F)(F)F`, the Activity came out at 19.4%.

A further experiment relates to HeLa. In words: Induction of microtubule depolymerization in human HeLa cells at 50 uM after 2 hrs by immunocytochemistry. The class given is functional, cell-based. A digest of the protocol:
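HeLa cells were grown 24 h on coverslips, then treated at 37 °C. They were fixed in 4% paraformaldehyde for 5 min and permeabilized with 0.5% Triton X-100. After blocking with 5% goat serum/1% BSA, cells were stained with anti-ninein and anti-tubulin (45 min, 37 °C), then Alexa-conjugated secondaries and DAPI. Imaging was by confocal microscopy with a 100x objective.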
Regarding `Nc1ccccc1C#C/C=C\C#Cc1ccccc1C(F)(F)F`, the outcome was Active.

The subject of a further experiment is K562. The experiment is described as follows: Induction of apoptosis in human K562 cells assessed as increase in caspase-3 activity by colorimetric assay. The class given is functional, cell-based. The gist of the method: (§3)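 Treated K-562 cells (1×10^6 cells/ml) were PBS-washed and lysed on ice for 10 min, and the cytosolic supernatant was cleared at 18,000 g. Protein was measured by BCA. Lysate protein was incubated with caspase-specific colorigenic substrate in 2X reaction buffer with 10 mM DTT at 37 °C for 1 h, and absorbance was read at 405 nm.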
`Nc1ccccc1C#C/C=C\C#Cc1ccccc1C(F)(F)F`: the Activity entry is “Dose-dependent effect”.

For another experiment, the system named is K562. The experiment is described as follows: Induction of apoptosis in human K562 cells assessed as increase in caspase-9 activity at 25 uM by colorimetric assay. It is filed as functional, cell-based. The gist of the method:
as §3
In the case of `Nc1ccccc1C#C/C=C\C#Cc1ccccc1C(F)(F)F`, the result was Active.

The next experiment relates to K562. In words: Induction of apoptosis in human K562 cells assessed as increase in caspase-9 activity at 50 uM by colorimetric assay. The class given is functional, cell-based. A digest of the protocol: as §3
For the compound `Nc1ccccc1C#C/C=C\C#Cc1ccccc1C(F)(F)F`, the result was Active.
